{"data": "Published values gathered from unrelated publications", "target": "AP2-associated protein kinase 1 (AAK1, Homo sapiens, UniProt Q2M2I8)", "note": "Protocols differ between the studies behind these lines."}
{"SMILES": "O=C(c1ccc(Nc2ncc(Cl)c(-c3ccc(Cl)s3)n2)cc1)N1CCC(N2CCCC2)CC1", "test": "binding, competition with immobilised ligand", "conditions": "1 µM", "remaining binding": "41%"}
{"SMILES": "CNC(=O)[C@@H]1CC[C@@H](n2c(-c3ccc4cnccc4c3)nc3ccc(C(=O)NCc4cccc(C(N)=O)c4)cc32)C1", "test": "binding, competition with immobilised ligand", "conditions": "1 µM", "remaining binding": "93%"}
{"SMILES": "O=C(O)c1cc(-c2ccc(C3CCNCC3)cc2)c2ccc(-c3ccc(C(F)(F)F)cc3)cc2c1", "test": "binding", "conditions": "1 µM", "remaining binding": "100%"}
{"SMILES": "O=C(Nc1c[nH]nc1C(=O)NC1CCNCC1)c1cc(F)cc(F)c1", "test": "binding, competition with immobilised ligand", "conditions": "1 µM", "remaining binding": "100%"}
{"SMILES": "COc1ccnn2ncc(-c3ccnc(N(C)C)n3)c12", "test": "binding", "conditions": "1 µM", "remaining binding": "100%"}
{"SMILES": "Nc1ncc2c(n1)-c1c([nH]c3ccc(C#CC4CC4)cc13)CCCC2", "test": "binding, competition with immobilised ligand", "conditions": "1 µM", "remaining binding": "92%"}
{"SMILES": "c1cncc(-c2cccc(Nc3nccc(NC4CCCCC4)n3)c2)c1", "test": "binding, competition with immobilised ligand", "conditions": "10 µM", "remaining binding": "33%"}
{"SMILES": "CCCCN(CCCC)C(=O)CN1C[C@H](c2cc(OC)c3c(c2)OCO3)[C@@H](C(=O)O)[C@@H]1CC(C)(C)CCC", "test": "binding", "conditions": "1 µM", "remaining binding": "100%"}
{"SMILES": "CN(CCCC(F)(F)F)c1nccc(-c2cnn3ncccc23)n1", "test": "binding", "conditions": "1 µM", "remaining binding": "100%"}
{"SMILES": "Cc1cnc(Nc2ccc(C(=O)N3CCC(N4CCCC4)CC3)cc2)nc1-c1cc2ccccc2s1", "test": "binding, competition with immobilised ligand", "conditions": "1 µM", "remaining binding": "22%"}
{"SMILES": "CN(C)c1nccc(-c2cnc3ncccn23)n1", "test": "binding", "conditions": "1 µM", "remaining binding": "88%"}
{"SMILES": "O=C(NCc1ncc(C(F)(F)F)cc1Cl)c1ccc2c(c1)C1(CCS(=O)(=O)CC1)[C@H](C1CC1)N2S(=O)(=O)c1ccc(F)cc1", "test": "binding", "conditions": "1 µM", "remaining binding": "99%"}
{"SMILES": "COc1cnc(Nc2cccc(S(N)(=O)=O)c2)nc1N1CCN(c2ccccc2)CC1", "test": "binding, competition with immobilised ligand", "conditions": "1 µM", "remaining binding": "73%"}
{"SMILES": "CN(C)c1nccc(-c2cnn3ncccc23)n1", "test": "binding", "conditions": "1 µM", "remaining binding": "75%"}
{"SMILES": "O=c1nc(-c2ccccn2)sc2ccccc12", "test": "binding", "conditions": "1 µM", "remaining binding": "100%"}
{"SMILES": "O=C(c1ccc(Nc2ncc(Cl)c(-c3cc4ccccc4s3)n2)cc1)N1CCC(N2CCCC2)CC1", "test": "binding, competition with immobilised ligand", "conditions": "1 µM", "remaining binding": "29%"}
{"SMILES": "CC(=O)C1=C(C)N(c2cccc(C(F)(F)F)c2)C(=O)N[C@@H]1c1ccc(C#N)nc1", "test": "binding", "conditions": "1 µM", "remaining binding": "100%"}
{"SMILES": "N[C@@H]1CCN(c2nccc(-c3cnn4ncccc34)n2)C1", "test": "binding", "conditions": "1 µM", "remaining binding": "73%"}
{"SMILES": "CN(c1ccnc(CNc2nc(Nc3ccc4c(c3)CC(=O)N4)ncc2C(F)(F)F)n1)S(C)(=O)=O", "test": "binding", "conditions": "1 µM", "remaining binding": "27%"}
{"SMILES": "C[C@@H]1CCN(c2nccc(-c3cnn4ncccc34)n2)C1", "test": "binding", "conditions": "1 µM", "remaining binding": "71%"}
{"SMILES": "N#CC1(c2ccccn2)CCN(Cc2cc(C(=O)N3CCCC3)c(=O)n3ccccc23)CC1", "test": "binding", "conditions": "1 µM", "remaining binding": "100%"}
{"SMILES": "COc1ncc2cc3ccccc3nc2c1C#N", "test": "cell-free assay, competition with immobilised ligand", "conditions": "5 µM", "remaining binding": "96%"}
